# CHRM5 PAM = CHRM5 positive allosteric modulation; P08912; CHO-K1 hM5, Fluo-8 calcium, ACh EC20 PAM; 0% = ACh EC20, 100% = ACh EC100; activation, % at 3 µM; actives 0.3% (n = 360,000);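 active = activation above the run cutoff, the mean activation of all test compounds plus 3 SD, cut at about 18% in these data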
#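 system = human M5 receptor in CHO-K1 cells | compound = one concentration, 3 µM final (nominal) | schedule = Post-acetylcholine fluorescence recording 140 s | signal = Fluo-8 calcium dye fluorescence, kinetic read | benchmarks = low control EC20 acetylcholine (0%), high control EC100 acetylcholine (100%) | repeats = singlicate, one well per test compound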
# M5 antag = antagonists of human muscarinic M5 receptor (CHRM5); P08912; CHO-hM5 cells, Fluo-8 calcium fluorescence, ACh EC80; inhibition, % at 3 µM; actives 0.59% (n = 360,000); AID 624040;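 active = inhibition above a per-plate cutoff, the mean of that plate's test compounds plus 3 SD, cut at about 27% in these data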;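 note: 0% = acetylcholine EC80 with DMSO and 100% = DMSO without agonist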
# CHRM4 PAM = potentiates acetylcholine response at human M4 receptor; actives 0.4% (n = 360,000); activation, % at 3 µM; CHO-K1 hM4/Gqi5, Fluo-8 calcium fluorescence, ACh EC20; 0% = ACh EC20, 100% = maximal ACh; P08173;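 active = activation above its plate's cutoff, the mean activation of sample wells plus 3 SD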
# Target sequence (P08173 whole entry, looked up): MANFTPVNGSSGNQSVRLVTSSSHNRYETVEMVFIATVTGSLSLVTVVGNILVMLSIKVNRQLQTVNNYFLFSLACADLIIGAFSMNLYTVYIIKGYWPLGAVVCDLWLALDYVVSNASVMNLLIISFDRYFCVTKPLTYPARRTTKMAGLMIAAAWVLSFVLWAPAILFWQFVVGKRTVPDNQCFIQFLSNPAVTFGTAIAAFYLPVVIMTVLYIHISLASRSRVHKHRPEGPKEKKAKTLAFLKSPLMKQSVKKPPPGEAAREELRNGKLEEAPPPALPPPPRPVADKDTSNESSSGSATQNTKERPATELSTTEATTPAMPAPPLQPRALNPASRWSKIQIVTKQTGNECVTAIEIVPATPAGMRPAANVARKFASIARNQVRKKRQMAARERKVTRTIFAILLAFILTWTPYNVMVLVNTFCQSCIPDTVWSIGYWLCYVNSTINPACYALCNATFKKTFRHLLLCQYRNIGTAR
# M5 ag = agonists of human muscarinic M5 receptor (CHRM5); actives 0.19% (n = 360,000); CHO-K1 hM5 cells, Fluo-8 calcium fluorescence; 0% DMSO wells, 100% maximal acetylcholine response; AID 624037; activation, % at 3 µM; P08912;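 active = activation above the run's mean over test compounds plus 3 SD, cut at about 23% in these data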;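 note: signal is peak over basal fluorescence ratio across the kinetic read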
# M4 antag = blocks acetylcholine activation of human M4 receptor | CHO-hM4 cells, ACh EC80, Fluo-8 calcium fluorescence | actives 0.73% (n = 360,000) | AID 624125 | P08173 | inhibition, % at 3 µM;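 active = inhibition above its plate's cutoff, the mean inhibition of sample wells plus 3 SD, cut at about 27% in these data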;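 note: 0% = acetylcholine EC80 with DMSO and 100% = DMSO without agonist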
# M4 ag = CHRM4 agonism in calcium assay | P08173 | CHO-K1 hM4/Gqi5, Fluo-8 calcium fluorescence; vehicle 0%, full acetylcholine response 100% | activation, % at 3 µM | actives 0.14% (n = 360,000) | AID 624127;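 active = activation above the run mean over all test wells plus 3 SD, cut at about 32% in these data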;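 note: peak over basal fluorescence ratio per well then scaled between controls; 0% = DMSO wells and 100% = acetylcholine at EC100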
# * = called active by the depositor; nt = no result shown; ! = not confirmed by another sample. Most compounds without a hit are left out; they make up all but 1.8% or so of the library.
SMILES,CHRM5 PAM,M5 antag,CHRM4 PAM,M5 ag,M4 antag,M4 ag
O=C(Nc1cccc(Cl)c1)OC1CN2CCC1CC2 (centres undefined),-27,29*,-36,9,8,15
Cc1cnc(-n2c(=S)[nH]c3ccccc3c2=O)s1,6,3,8,3,-4,0
Oc1ccc(-[n+]2c(-c3ccccc3)cc(-c3ccccc3)cc2-c2ccccc2)cc1,-31,13,-12,-10,54*,3
O=C(c1ccc(Cl)cc1)C1CCCN(Cc2cccc3ncccc23)C1 (centres undefined),-37,34*,-36,-13,20,5
O=C1C2CCN(CC2)[C@@H]1Cc1ccc2ccccc2c1O,-17,30*,-23,-6,47*,2
CC1(C)CN=C(Nc2ccc(F)c(Cl)c2)S1,-1,3,9,15,4,35*
CCCn1ncc(CN2CCCC(C(=O)c3cccc(OC)c3)C2)c1C (centres undefined),-19,16,-23,-11,55*,1
COC(=O)C1=C(c2cccc(OCc3ccccc3)c2)C[C@@H]2CC[C@H]1N2C(=O)NCCc1ccc(F)cc1,-20,4,-16,-8,40*,4
C[C@]12CCC3[C@@H](CC[C@@H]4C[C@H](O)CC[C@]34C)[C@@H]1CCC2=O (some centres undefined),-1,-1,0,1,8,3
c1ccc(C2CN3CCC2CC3)cc1 (centres undefined),-18,6,-13,-18,11,0
COc1ccc2nc(-c3ccc(CN4CCC(n5c(=O)[nH]c6ccccc65)CC4)cc3)c(-c3ccccc3)nc2c1,-20,18,-9,21,12,10
CCOC(=O)C1(CCOc2ccccc2)CCN(C2Cc3ccccc3C2)CC1,-18,32*,-17,-7,3,3
O=C(O)C(O)(c1ccccc1)C1CCCC1 (centres undefined),-7,2,3,-7,-5,1
C[N+]1(C)C2CC[C@H]1CC(OC(=O)C(CO)c1ccccc1)C2 (some centres undefined),-18,99*,-18,-1,99*,0
O=C(C[N+]12CCC(CC1)C(OC(=O)c1ccccc1)C2)c1ccc([N+](=O)[O-])cc1 (centres undefined),4,4,-21,-18,13,0
Cc1ccc(-c2cc(-c3ccccc3)cc(-c3ccccc3)[n+]2-c2ccccc2)cc1,-42,49*,-22,-5,79*,21
CCC(C(=O)N1C[C@H]2C[C@@H](C1)c1cccc(=O)n1C2)c1ccccc1 (some centres undefined),-7,5,-7,0,3,1
OC(c1cccc(Cl)c1)(c1cccc(Cl)c1)C1CN2CCC1CC2 (centres undefined),-22,99*,-23,-5,94*,22
CN1CCN(CCC(C#N)(c2ccccc2)c2ccccc2)CC1,-49,50*,-16,-14,40*,1
C[C@]12C[C@H](O)[C@@H](O)C[C@@H]1CC[C@@H]1[C@@H]2CC[C@]2(C)C(=O)CC[C@@H]12,-14,5,-3,9,-8,23
C#CC[N+]1(C)[C@@H]2CC(OC(=O)C(CO)c3ccccc3)C[C@H]1C(O)C2 (some centres undefined),-22,98*,-16,-9,98*,0
CCCc1nc2ccc(Br)cc2c(=O)n1-c1ccc([N+](=O)[O-])c(C(F)(F)F)c1,-14,27*,-12,2,17,7
O=C1NC(=O)C(=Cc2ccc(-c3ccc(F)cc3O)o2)C(=O)N1,5,16,26*,25*,-6,12
O=C(N/N=C/C1C(=O)NC(=S)N(c2ccccc2)C1=O)c1cc(Br)c(O)c(Br)c1 (centres undefined),-19,30*,-12,1,9,7
N#Cc1ccccc1Cn1cc(C(=O)c2cccs2)c2ccccc21,-17,6,-5,-3,-13,0
SMILES,CHRM5 PAM,M5 antag,CHRM4 PAM,M5 ag,M4 antag,M4 ag
CC[C@H]1c2ccccc2[C@@H]2CC[C@H]1N2c1ccccc1,-1,-3,-5,-3,-2,-3
S=P(NCCSCc1ccccc1)(N1CC1)N1CC1,8,-1,7,2,-3,3
COc1ccc2c(c1)C13CCN4CC5=CCOC6CC(=O)N2C1C6C5CC43 (centres undefined),0,-1,6,2,-7,2
COc1ccc(Br)cc1CN1CCN(CCO)CC1,5,-2,8,-4,5,1
CCCCCC1(C(C)C)C(=O)NC(=S)NC1=O,5,7,3,-4,-6,-1
O=[N+]([O-])c1cc(Cl)c(O)c(-[n+]2c(-c3ccccc3)cc(-c3ccccc3)cc2-c2ccccc2)c1,-1,-2,-2,1,1,1
COc1ccc(C(=O)CC2(CC(=O)c3ccc(OC)cc3)C(=O)N(C)C(=O)N(C)C2=O)cc1,3,-5,-2,0,6,0
Cn1nnc(CC[N+](C)(C)C)n1,-28,65*,-2,76*,1,3
O=C1NC(=O)N(Cc2ccc(F)cc2)C(=O)/C1=C\c1ccoc1,-13,12,0,25*,-10,7
COc1ccccc1Sc1ccccc1CC(C)N (centres undefined),2,8,9,-5,8,10
CC(CC(C#N)(c1ccccc1)c1ccccc1)N(C)C (centres undefined),-23,99*,-17,-6,91*,1
CCOC(=O)[C@]12Cc3cc4ccccc4cc3[C@H]1N(Cc1ccccc1)C(=O)c1cc(OC)ccc12,3,2,-2,2,8,0
O=C(CCCN1CCC2(CC1)C(=O)NCN2c1ccccc1)c1ccc(F)cc1,-21,96*,-20,81*,99*,135*
